A selection: hits, their analogues and other compounds. The true share with any hit is near 2.1%.
Cardiac RTF inh = cardiac RTF calcium sensitivity inhibitors, primary screen, biochemical, IANBD-TnC fluorescence, EC70 calcium; Troponin I, cardiac muscle (Homo sapiens) + Troponin T, cardiac muscle (Homo sapiens) + …; IANBD-labeled cardiac RTF, Ca2+ fluorescence; hit rate 0.12% among 340,000; inhibition, % at 7.15 µM;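 active means inhibition above the mean inhibition of all tested compounds plus 3 SD, cut at about 17% in these data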;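 further: assay run at fixed EC70 calcium of 1.6 mM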
ARNT-TACC3 inh = disruptors of ARNT/TACC3 protein interaction, primary screen, biochemical, AlphaScreen, single concentration; Transforming acidic coiled-coil-containing protein 3 (Homo sapiens), Q9Y6A5; AlphaScreen His-ARNT PAS-B/GST-TACC3 binding, luminescence; TACC3 fragment carries E629A point mutation; inhibition, % at 9.99 µM; hit rate 0.66% among 390,000;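 active means mean inhibition of replicates at least 50% and at least half of replicates each reaching 50%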;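 further: 0% = complete ARNT plus TACC3 wells and 100% = ARNT alone without TACC3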
UCH37 DUB inh = inhibitors of human UCH37 deubiquitinase, primary screen, biochemical, Ub-AMC cleavage, fluorescence; Ubiquitin carboxyl-terminal hydrolase isozyme L5 (Homo sapiens), Q9Y5K5; inhibition, % (concentration not given with the values); hit rate 0.33% among 330,000; purified proteasome/UCH37;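 active means mean inhibition over replicate wells above about 20%, limit read from the data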;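 further: 0% = compound-free wells with enzyme and 100% = wells lacking proteasome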
Target sequence (Q9Y5K5 whole entry, looked up): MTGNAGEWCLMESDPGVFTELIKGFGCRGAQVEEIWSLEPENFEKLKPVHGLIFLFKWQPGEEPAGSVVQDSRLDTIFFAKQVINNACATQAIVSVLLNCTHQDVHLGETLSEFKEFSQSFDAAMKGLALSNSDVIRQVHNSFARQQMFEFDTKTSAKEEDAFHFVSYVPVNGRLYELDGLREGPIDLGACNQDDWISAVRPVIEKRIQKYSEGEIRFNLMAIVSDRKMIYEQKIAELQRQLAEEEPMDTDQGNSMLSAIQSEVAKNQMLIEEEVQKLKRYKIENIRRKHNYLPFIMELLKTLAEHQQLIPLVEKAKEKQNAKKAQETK
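System: Proteasome-associated human UCH37 deubiquitinase; Input: 0.15 nM proteasome in added enzyme buffer; Also added: Ub-AMC substrate from 1 µM stock; Incubation: 30 min compound-proteasome preincubation then 25 min substrate reaction, room temperature; Detection: fluorescence, ex 355 nm, em 460 nm; Read-out: % inhibition of Ub-AMC cleavage fluorescence; Benchmarks: no-proteasome and no-compound wells.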
RTF Ca sens act = cardiac RTF calcium sensitivity activators, primary screen, biochemical, IANBD-TnC fluorescence, EC20 calcium | hit rate 0.24% among 340,000 | IANBD-labeled TnC RTF fluorescence at EC20 calcium; 0% EC20 calcium, 100% full calcium | Troponin I, cardiac muscle (Homo sapiens) + Troponin T, cardiac muscle (Homo sapiens) + … | activation, % at 7.2 µM | AID 493008, 2010;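 active means activation above the mean over all tested compounds plus 3 SD, cut at about 30% in these data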;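 further: rise in fluorescence read as greater calcium sensitivity of cardiac thin filaments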
Efflux pump mplx = inhibitors of Candida efflux pumps in yeast, primary screen, S. cerevisiae, Nile Red, multiplex; S. cerevisiae Candida pump triplex; inhibition, % at 10 µM; hit rate 0.44% among 330,000; AID 485275, 2010;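 active means plate passing quality check with inhibition over a set limit, or well fluorescence over plate mean plus 4 SD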;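 further: Nile Red retained in pooled yeast measured as flow cytometry median fluorescence; 0% = buffer negative control and 100% = Enniatin B positive control; higher means more Nile Red kept so more efflux inhibition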
SUMO Mot1 rescue = yeast Mot1-301 growth rescue at high temperature, primary screen, SUMOylation pathway inhibitor project, S. cerevisiae, ATP luminescence, 38.5C; S. cerevisiae Mot1-301 growth rescue; percent above DMSO median, 100 means doubled; growth rescue, % at 18.8 µM; hit rate 1% among 320,000; AID 2716, 2010;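 active means every valid replicate shows activation above 250% relative to neutral control wells; inactive means the rest, any valid replicate at or below 250%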;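 further: OY570 slx delta 5 strain wells were the positive control but not used for scaling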
Yeast Mot1 SUMO = growth restoration of Mot1-301 yeast on galactose, dose response, SUMO pathway inhibitor project, whole organism, S. cerevisiae, ATP luminescence, cherry-picked samples; growth activity, percent, % at 42 µM; S. cerevisiae Mot1-301 galactose growth, 24 h; -100 = growth of slx-deleted rescue strain; 2,300 tested, under 10 active; shares compounds with SUMO Mot1 rescue;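 active means Signal drops as the depositor expects, and the fitted half-maximal dose is no more than ten times the top valid tested dose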;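 further: more negative values mean stronger growth rescue toward the control strain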
Active calls of the source: *.

What do the screens show for `COc1ccccc1C=NNS(=O)(=O)c1ccccc1`?
UCH37 DUB inh: -2

How did CCN1C(=O)N(c2ccc(Cl)cc2)C(C)=CC1(C)C do in these assays?
Cardiac RTF inh: -6; ARNT-TACC3 inh: -14; UCH37 DUB inh: 1; RTF Ca sens act: 2; Efflux pump mplx: 0; SUMO Mot1 rescue: 837*; Yeast Mot1 SUMO: 0

Results for CCN(C(=O)CCS(=O)(=O)c1ccc2c(c1)oc(=O)n2C)c1ccc(OC)cc1 ?
Cardiac RTF inh: -1; ARNT-TACC3 inh: 1; UCH37 DUB inh: 2; RTF Ca sens act: -2; Efflux pump mplx: 0; SUMO Mot1 rescue: 378*; Yeast Mot1 SUMO: 0

How did COc1ccc([N+](=O)[O-])c2c(=O)ccoc12 do in these assays?
Cardiac RTF inh: -8; ARNT-TACC3 inh: -8; UCH37 DUB inh: 8; RTF Ca sens act: -3; Efflux pump mplx: 1; SUMO Mot1 rescue: 585*; Yeast Mot1 SUMO: 0

Results for C=C1N(c2ccc(Cl)cc2)C(=O)OC1(C)C ?
Cardiac RTF inh: -12; ARNT-TACC3 inh: -6; UCH37 DUB inh: 1; RTF Ca sens act: 14; Efflux pump mplx: 0; SUMO Mot1 rescue: 66

How did CC(=NNc1nccnc1Cl)c1ccc(O)c(C)c1 do in these assays?
UCH37 DUB inh: 10

Results for CC(=O)Nc1sc2c(c1C(N)=O)CCC2 ?
Cardiac RTF inh: -10; ARNT-TACC3 inh: 0; UCH37 DUB inh: 0; RTF Ca sens act: 15; Efflux pump mplx: 0; SUMO Mot1 rescue: 2

How did CC1CCc2c(C(=O)Nc3nccs3)csc2C1 (stereo not drawn) do in these assays?
Cardiac RTF inh: -5; ARNT-TACC3 inh: 3; UCH37 DUB inh: 1; RTF Ca sens act: 0; Efflux pump mplx: 0; SUMO Mot1 rescue: 36

How did CCOc1ccccc1NC(=O)CSc1nc(N)c(C#N)cc1C#N do in these assays?
Cardiac RTF inh: -6; ARNT-TACC3 inh: -4; UCH37 DUB inh: -41; RTF Ca sens act: 1; Efflux pump mplx: 0; SUMO Mot1 rescue: active; Yeast Mot1 SUMO: 1

Results for COC(=O)Oc1ccc(/C=N/NS(=O)(=O)c2ccccc2)cc1OC ?
Cardiac RTF inh: -6; ARNT-TACC3 inh: -3; RTF Ca sens act: 0; Efflux pump mplx: 0; SUMO Mot1 rescue: 627*; Yeast Mot1 SUMO: 0

Results for O=C(CSc1nc2ccccc2n1CCc1ccccc1)N1CCOCC1 ?
Cardiac RTF inh: -12; ARNT-TACC3 inh: 20; UCH37 DUB inh: 1; RTF Ca sens act: 6; Efflux pump mplx: 0; SUMO Mot1 rescue: 6

Results for CCOC(=O)N1CCN(C(=O)CNC(=O)c2nn(-c3ccc(OC)c(OC)c3)c(=O)c3ccccc23)CC1 ?
Cardiac RTF inh: -35; ARNT-TACC3 inh: -5; UCH37 DUB inh: -4; RTF Ca sens act: -6; Efflux pump mplx: 0; SUMO Mot1 rescue: 497*; Yeast Mot1 SUMO: 1

Results for CC1(C)C2CC[C@]3(C)C(CC=C4[C@@H]5C[C@@](C)(CO)[C@@H](O)C[C@]56C[C@@H](OC6=O)[C@]43C)[C@@]2(C)CC[C@@H]1O (stereo partly drawn) ?
Cardiac RTF inh: -3; ARNT-TACC3 inh: -4; UCH37 DUB inh: 3; RTF Ca sens act: 5; Efflux pump mplx: 0; SUMO Mot1 rescue: 369*; Yeast Mot1 SUMO: 0

How did COCC(=O)Nc1c(C(=O)Nc2ccc3c(c2)OCO3)oc2ccccc12 do in these assays?
Cardiac RTF inh: -10; ARNT-TACC3 inh: -1; UCH37 DUB inh: -2; RTF Ca sens act: -8; Efflux pump mplx: 0; SUMO Mot1 rescue: 415*; Yeast Mot1 SUMO: -1

How did CN=c1scc(C)n1N=Cc1ccc(O)cc1O do in these assays?
UCH37 DUB inh: 7

Source: PubChem (several laboratories)
